# According to ChEMBL document CHEMBL5303300, “EUbOPEN Chemogenomics Library - Multiplex” (2023):
# “And” between values parts separate entries of the source, which are not always exact repeats. Identical values can stand only once.
# Experiments:
# Format in all cases: toxicity, cell-based
# Fibroblast = assay: Multiplex assay against human fibroblast; settings: number of replicates 2
# Summary of the method: (§1)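 On a CQ1 microscope at 37°C and 5% CO2, live cells were imaged after compound addition. They had been stained at seeding with Hoechst33342, BioTracker Green Microtubule Cytoskeleton Dye, MitoTracker Red and Annexin V Alexa Fluor 680. CellPathfinder machine-learning gating assigned cells to Hoechst high-intensity objects or normal cells, normal cells to healthy, pyknosed or fragmented nuclei, and pyknosed cells to mitotic or apoptotic. Tubulin, mitochondrial-mass and membrane-permeability phenotypes are per cents of healthy-nucleus cells.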
# HEK-293T = assay: Multiplex assay against HEK293T; settings: human, number of replicates 2; summary of the method: as §1
# U2OS = assay: Multiplex assay against U2OS; settings: human, number of replicates 2; summary of the method: as §1
# [1] = 12 h, 1 µM, compound concentration 1 uM
# [2] = 12 h, 10 µM, compound concentration 10 uM
# [3] = 24 h, 1 µM, compound concentration 1 uM
# [4] = 24 h, 10 µM, compound concentration 10 uM
# [5] = 48 h, 1 µM, compound concentration 1 uM
# [6] = 48 h, 10 µM, compound concentration 10 uM
smiles,measurement,setting,value
CC1(C)C(=O)N([C@H]2CCc3c(O)cccc32)c2nc(Nc3cccc(CN4CCCC4)c3)ncc21,Population Apoptotic (%),Fibroblast; [1],38% and 68%
same,Population Fragmented Nuclei (%),Fibroblast; [1],14% and 18%
same,Population Healthy Nuclei (%),Fibroblast; [1],75% and 64%
same,Population Hoechst High Intensity Objects (%),Fibroblast; [1],0%
same,Population Membrane Permeable-Phenotype (%),Fibroblast; [1],5%
same,Population Mitochondria Different-Phenotype (%),Fibroblast; [1],0% and 4%
same,Population Mitotic Cells (%),Fibroblast; [1],61% and 31%
same,Population Normal (%),Fibroblast; [1],100%
same,Population Pyknosed Nuclei (%),Fibroblast; [1],9% and 17%
same,Population Tubulin-Different-Phenotype (%),Fibroblast; [1],22% and 16%
same,Total Cell Count,Fibroblast; [1],136 and 183
same,Population Apoptotic (%),Fibroblast; [2],77% and 80%
same,Population Fragmented Nuclei (%),Fibroblast; [2],22% and 20%
same,Population Healthy Nuclei (%),Fibroblast; [2],43% and 42%
same,Population Hoechst High Intensity Objects (%),Fibroblast; [2],1%
same,Population Membrane Permeable-Phenotype (%),Fibroblast; [2],9% and 4%
same,Population Mitochondria Different-Phenotype (%),Fibroblast; [2],16% and 12%
same,Population Mitotic Cells (%),Fibroblast; [2],22% and 20%
same,Population Normal (%),Fibroblast; [2],98%
same,Population Pyknosed Nuclei (%),Fibroblast; [2],33% and 37%
same,Population Tubulin-Different-Phenotype (%),Fibroblast; [2],67% and 54%
same,Total Cell Count,Fibroblast; [2],150 and 191
same,Population Apoptotic (%),Fibroblast; [3],62% and 70%
same,Population Fragmented Nuclei (%),Fibroblast; [3],18% and 20%
same,Population Healthy Nuclei (%),Fibroblast; [3],67% and 64%
same,Population Hoechst High Intensity Objects (%),Fibroblast; [3],0%
same,Population Membrane Permeable-Phenotype (%),Fibroblast; [3],5% and 2%
same,Population Mitochondria Different-Phenotype (%),Fibroblast; [3],2% and 8%
same,Population Mitotic Cells (%),Fibroblast; [3],37% and 29%
same,Population Normal (%),Fibroblast; [3],99%
same,Population Pyknosed Nuclei (%),Fibroblast; [3],13% and 15%
same,Population Tubulin-Different-Phenotype (%),Fibroblast; [3],22% and 24%
same,Total Cell Count,Fibroblast; [3],118 and 154
same,Population Apoptotic (%),Fibroblast; [4],95% and 93%
same,Population Fragmented Nuclei (%),Fibroblast; [4],25% and 22%
same,Population Healthy Nuclei (%),Fibroblast; [4],16%
same,Population Hoechst High Intensity Objects (%),Fibroblast; [4],0% and 1%
same,Population Membrane Permeable-Phenotype (%),Fibroblast; [4],7% and 8%
same,Population Mitochondria Different-Phenotype (%),Fibroblast; [4],21% and 33%
same,Population Mitotic Cells (%),Fibroblast; [4],4% and 6%
same,Population Normal (%),Fibroblast; [4],99% and 98%
same,Population Pyknosed Nuclei (%),Fibroblast; [4],58% and 61%
same,Population Tubulin-Different-Phenotype (%),Fibroblast; [4],46% and 79%
same,Total Cell Count,Fibroblast; [4],176 and 153
same,Population Apoptotic (%),Fibroblast; [5],69% and 79%
same,Population Fragmented Nuclei (%),Fibroblast; [5],13% and 14%
same,Population Healthy Nuclei (%),Fibroblast; [5],61% and 52%
same,Population Hoechst High Intensity Objects (%),Fibroblast; [5],0%
same,Population Membrane Permeable-Phenotype (%),Fibroblast; [5],18% and 15%
same,Population Mitochondria Different-Phenotype (%),Fibroblast; [5],4% and 0%
same,Population Mitotic Cells (%),Fibroblast; [5],30% and 20%
same,Population Normal (%),Fibroblast; [5],100% and 99%
same,Population Pyknosed Nuclei (%),Fibroblast; [5],24% and 32%
same,Population Tubulin-Different-Phenotype (%),Fibroblast; [5],32% and 20%
same,Total Cell Count,Fibroblast; [5],105 and 132
same,Population Apoptotic (%),Fibroblast; [6],97% and 95%
same,Population Fragmented Nuclei (%),Fibroblast; [6],15% and 19%
same,Population Healthy Nuclei (%),Fibroblast; [6],17%
same,Population Hoechst High Intensity Objects (%),Fibroblast; [6],2%
same,Population Membrane Permeable-Phenotype (%),Fibroblast; [6],14% and 20%
same,Population Mitochondria Different-Phenotype (%),Fibroblast; [6],28% and 40%
same,Population Mitotic Cells (%),Fibroblast; [6],2% and 4%
same,Population Normal (%),Fibroblast; [6],97%
same,Population Pyknosed Nuclei (%),Fibroblast; [6],67% and 62%
same,Population Tubulin-Different-Phenotype (%),Fibroblast; [6],61% and 64%
same,Total Cell Count,Fibroblast; [6],126 and 145
same,Population Apoptotic (%),HEK-293T; [1],51% and 69%
same,Population Fragmented Nuclei (%),HEK-293T; [1],1% and 2%
same,Population Healthy Nuclei (%),HEK-293T; [1],83% and 87%
same,Population Hoechst High Intensity Objects (%),HEK-293T; [1],19% and 21%
same,Population Membrane Permeable-Phenotype (%),HEK-293T; [1],1%
same,Population Mitochondria Different-Phenotype (%),HEK-293T; [1],70% and 76%
same,Population Mitotic Cells (%),HEK-293T; [1],48% and 30%
same,Population Normal (%),HEK-293T; [1],80% and 78%
same,Population Pyknosed Nuclei (%),HEK-293T; [1],14% and 10%
same,Population Tubulin-Different-Phenotype (%),HEK-293T; [1],89% and 94%
same,Total Cell Count,HEK-293T; [1],252 and 277
same,Population Apoptotic (%),HEK-293T; [2],80% and 74%
same,Population Fragmented Nuclei (%),HEK-293T; [2],1% and 2%
same,Population Healthy Nuclei (%),HEK-293T; [2],80% and 77%
same,Population Hoechst High Intensity Objects (%),HEK-293T; [2],18% and 19%
same,Population Membrane Permeable-Phenotype (%),HEK-293T; [2],2% and 0%
same,Population Mitochondria Different-Phenotype (%),HEK-293T; [2],93% and 97%
same,Population Mitotic Cells (%),HEK-293T; [2],19% and 25%
same,Population Normal (%),HEK-293T; [2],81% and 80%
same,Population Pyknosed Nuclei (%),HEK-293T; [2],17% and 20%
same,Population Tubulin-Different-Phenotype (%),HEK-293T; [2],96% and 97%
same,Total Cell Count,HEK-293T; [2],216 and 218
same,Population Apoptotic (%),HEK-293T; [3],88% and 33%
same,Population Fragmented Nuclei (%),HEK-293T; [3],4% and 3%
same,Population Healthy Nuclei (%),HEK-293T; [3],88% and 86%
same,Population Hoechst High Intensity Objects (%),HEK-293T; [3],17% and 25%
same,Population Membrane Permeable-Phenotype (%),HEK-293T; [3],2% and 3%
same,Population Mitochondria Different-Phenotype (%),HEK-293T; [3],60% and 63%
same,Population Normal (%),HEK-293T; [3],82% and 74%
same,Population Pyknosed Nuclei (%),HEK-293T; [3],7% and 9%
same,Population Tubulin-Different-Phenotype (%),HEK-293T; [3],92% and 89%
same,Total Cell Count,HEK-293T; [3],296 and 243
same,Population Apoptotic (%),HEK-293T; [4],90% and 88%
same,Population Fragmented Nuclei (%),HEK-293T; [4],4% and 3%
same,Population Healthy Nuclei (%),HEK-293T; [4],77% and 75%
same,Population Hoechst High Intensity Objects (%),HEK-293T; [4],21%
same,Population Membrane Permeable-Phenotype (%),HEK-293T; [4],3% and 1%
same,Population Mitochondria Different-Phenotype (%),HEK-293T; [4],94% and 96%
same,Population Mitotic Cells (%),HEK-293T; [4],9% and 11%
same,Population Normal (%),HEK-293T; [4],78%
same,Population Pyknosed Nuclei (%),HEK-293T; [4],18% and 21%
same,Population Tubulin-Different-Phenotype (%),HEK-293T; [4],96% and 94%
same,Total Cell Count,HEK-293T; [4],220 and 205
same,Population Apoptotic (%),HEK-293T; [5],61% and 45%
same,Population Fragmented Nuclei (%),HEK-293T; [5],7% and 6%
same,Population Healthy Nuclei (%),HEK-293T; [5],87% and 89%
same,Population Hoechst High Intensity Objects (%),HEK-293T; [5],20% and 17%
same,Population Membrane Permeable-Phenotype (%),HEK-293T; [5],2% and 0%
same,Population Mitochondria Different-Phenotype (%),HEK-293T; [5],26% and 29%
same,Population Mitotic Cells (%),HEK-293T; [5],38% and 54%
same,Population Normal (%),HEK-293T; [5],79% and 82%
same,Population Pyknosed Nuclei (%),HEK-293T; [5],4%
same,Population Tubulin-Different-Phenotype (%),HEK-293T; [5],84% and 87%
same,Total Cell Count,HEK-293T; [5],362 and 302
same,Population Apoptotic (%),HEK-293T; [6],88% and 89%
same,Population Fragmented Nuclei (%),HEK-293T; [6],3% and 1%
same,Population Healthy Nuclei (%),HEK-293T; [6],71% and 74%
same,Population Hoechst High Intensity Objects (%),HEK-293T; [6],22% and 24%
same,Population Membrane Permeable-Phenotype (%),HEK-293T; [6],0%
same,Population Mitochondria Different-Phenotype (%),HEK-293T; [6],94%
same,Population Mitotic Cells (%),HEK-293T; [6],11% and 10%
same,Population Normal (%),HEK-293T; [6],77% and 75%
same,Population Pyknosed Nuclei (%),HEK-293T; [6],24%
same,Population Tubulin-Different-Phenotype (%),HEK-293T; [6],98% and 97%
same,Total Cell Count,HEK-293T; [6],227 and 202
same,Population Apoptotic (%),U2OS; [1],50% and 79%
same,Population Healthy Nuclei (%),U2OS; [1],25% and 70%
same,Population Hoechst High Intensity Objects (%),U2OS; [1],0%
same,Population Membrane Permeable-Phenotype (%),U2OS; [1],0% and 6%
same,Population Mitochondria Different-Phenotype (%),U2OS; [1],0% and 17%
same,Population Mitotic Cells (%),U2OS; [1],50% and 20%
same,Population Normal (%),U2OS; [1],100%
same,Population Pyknosed Nuclei (%),U2OS; [1],22%
same,Population Tubulin-Different-Phenotype (%),U2OS; [1],55% and 51%
same,Population Apoptotic (%),U2OS; [2],90% and 88%
same,Population Healthy Nuclei (%),U2OS; [2],28% and 42%
same,Population Hoechst High Intensity Objects (%),U2OS; [2],0% and 2%
same,Population Membrane Permeable-Phenotype (%),U2OS; [2],62% and 26%
same,Population Mitochondria Different-Phenotype (%),U2OS; [2],50% and 59%
same,Population Mitotic Cells (%),U2OS; [2],9% and 11%
same,Population Normal (%),U2OS; [2],100% and 97%
same,Population Pyknosed Nuclei (%),U2OS; [2],39% and 49%
same,Population Tubulin-Different-Phenotype (%),U2OS; [2],62% and 73%
same,Population Apoptotic (%),U2OS; [3],80% and 81%
same,Population Healthy Nuclei (%),U2OS; [3],25% and 59%
same,Population Hoechst High Intensity Objects (%),U2OS; [3],0%
same,Population Membrane Permeable-Phenotype (%),U2OS; [3],0% and 6%
same,Population Mitochondria Different-Phenotype (%),U2OS; [3],0% and 16%
same,Population Mitotic Cells (%),U2OS; [3],20% and 18%
same,Population Normal (%),U2OS; [3],100%
same,Population Pyknosed Nuclei (%),U2OS; [3],31% and 29%
same,Population Tubulin-Different-Phenotype (%),U2OS; [3],62% and 42%
same,Population Apoptotic (%),U2OS; [4],90% and 92%
same,Population Healthy Nuclei (%),U2OS; [4],31% and 20%
same,Population Hoechst High Intensity Objects (%),U2OS; [4],0% and 2%
same,Population Membrane Permeable-Phenotype (%),U2OS; [4],44% and 36%
same,Population Mitochondria Different-Phenotype (%),U2OS; [4],66% and 72%
same,Population Mitotic Cells (%),U2OS; [4],9% and 8%
same,Population Normal (%),U2OS; [4],100% and 97%
same,Population Pyknosed Nuclei (%),U2OS; [4],37% and 71%
same,Population Tubulin-Different-Phenotype (%),U2OS; [4],55% and 83%
same,Population Apoptotic (%),U2OS; [5],91% and 94%
same,Population Hoechst High Intensity Objects (%),U2OS; [5],3% and 1%
same,Population Membrane Permeable-Phenotype (%),U2OS; [5],50% and 21%
same,Population Mitochondria Different-Phenotype (%),U2OS; [5],0% and 22%
same,Population Mitotic Cells (%),U2OS; [5],8% and 5%
same,Population Normal (%),U2OS; [5],96% and 98%
same,Population Pyknosed Nuclei (%),U2OS; [5],37% and 47%
same,Population Tubulin-Different-Phenotype (%),U2OS; [5],50% and 51%
same,Population Apoptotic (%),U2OS; [6],97% and 81%
same,Population Healthy Nuclei (%),U2OS; [6],12% and 15%
same,Population Hoechst High Intensity Objects (%),U2OS; [6],1% and 2%
same,Population Membrane Permeable-Phenotype (%),U2OS; [6],77% and 50%
same,Population Mitochondria Different-Phenotype (%),U2OS; [6],77% and 50%
same,Population Normal (%),U2OS; [6],98% and 97%
same,Population Pyknosed Nuclei (%),U2OS; [6],81% and 28%
same,Population Tubulin-Different-Phenotype (%),U2OS; [6],81% and 83%
